Experimental data reported in the M2OR odorant receptor database.

Key:
Settings in all cases: stereoisomer not certain
UniProt Q8VGX8 = target: T1, UniProt Q8VGX8
T1 sequence (whole entry): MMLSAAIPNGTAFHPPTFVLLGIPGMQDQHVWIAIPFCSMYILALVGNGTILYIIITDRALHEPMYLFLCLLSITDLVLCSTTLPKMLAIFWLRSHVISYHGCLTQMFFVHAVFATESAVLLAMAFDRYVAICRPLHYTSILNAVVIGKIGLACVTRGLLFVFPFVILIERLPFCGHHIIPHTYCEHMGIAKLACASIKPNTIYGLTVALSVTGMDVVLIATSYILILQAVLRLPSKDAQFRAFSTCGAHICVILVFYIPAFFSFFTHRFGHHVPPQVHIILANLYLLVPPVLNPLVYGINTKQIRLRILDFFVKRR
Outline: (§1)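 Each receptor–molecule pair is labelled responsive or non-responsive (inactive) according to whether the original authors judged the measured signal statistically different from baseline. The data were taken from the main text and supplementary material of published papers and checked for typos and inconsistencies. Assay methods differed by source, with transient luciferase assays in mammalian cell lines being common.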

UniProt Q8VGY6 = target: T2, UniProt Q8VGY6
T2 sequence (whole entry): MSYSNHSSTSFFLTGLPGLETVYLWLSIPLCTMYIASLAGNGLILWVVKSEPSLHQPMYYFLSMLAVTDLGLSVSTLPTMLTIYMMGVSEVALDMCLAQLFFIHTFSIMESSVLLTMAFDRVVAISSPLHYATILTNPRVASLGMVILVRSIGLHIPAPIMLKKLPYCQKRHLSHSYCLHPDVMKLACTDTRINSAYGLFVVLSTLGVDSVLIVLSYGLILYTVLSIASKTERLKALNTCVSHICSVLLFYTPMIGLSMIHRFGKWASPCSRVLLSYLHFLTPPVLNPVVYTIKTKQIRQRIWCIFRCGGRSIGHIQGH
Outline: as §1

UniProt Q8VGZ2 = target: T3, UniProt Q8VGZ2
T3 sequence (whole entry): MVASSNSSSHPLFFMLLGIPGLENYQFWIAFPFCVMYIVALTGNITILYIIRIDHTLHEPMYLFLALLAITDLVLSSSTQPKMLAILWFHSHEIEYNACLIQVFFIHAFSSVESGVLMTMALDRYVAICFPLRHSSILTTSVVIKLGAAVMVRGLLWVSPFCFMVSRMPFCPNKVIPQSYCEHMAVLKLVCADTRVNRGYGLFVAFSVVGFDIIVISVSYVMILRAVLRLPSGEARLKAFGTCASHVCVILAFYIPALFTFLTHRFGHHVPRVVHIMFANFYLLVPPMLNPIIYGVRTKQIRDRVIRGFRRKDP
Outline: as §1

UniProt Q8VGZ7 = target: T4, UniProt Q8VGZ7
T4 sequence (whole entry): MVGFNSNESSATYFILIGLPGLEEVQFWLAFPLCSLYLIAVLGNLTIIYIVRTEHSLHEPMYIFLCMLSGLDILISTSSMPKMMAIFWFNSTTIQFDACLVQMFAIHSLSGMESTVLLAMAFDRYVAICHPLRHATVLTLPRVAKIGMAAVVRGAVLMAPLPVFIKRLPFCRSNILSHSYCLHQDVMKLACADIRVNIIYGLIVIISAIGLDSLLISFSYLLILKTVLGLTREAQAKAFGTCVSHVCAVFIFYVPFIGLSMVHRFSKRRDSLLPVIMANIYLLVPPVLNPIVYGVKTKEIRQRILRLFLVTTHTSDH
Outline: as §1

UniProt Q8VH10 = target: T5, UniProt Q8VH10
T5 sequence (whole entry): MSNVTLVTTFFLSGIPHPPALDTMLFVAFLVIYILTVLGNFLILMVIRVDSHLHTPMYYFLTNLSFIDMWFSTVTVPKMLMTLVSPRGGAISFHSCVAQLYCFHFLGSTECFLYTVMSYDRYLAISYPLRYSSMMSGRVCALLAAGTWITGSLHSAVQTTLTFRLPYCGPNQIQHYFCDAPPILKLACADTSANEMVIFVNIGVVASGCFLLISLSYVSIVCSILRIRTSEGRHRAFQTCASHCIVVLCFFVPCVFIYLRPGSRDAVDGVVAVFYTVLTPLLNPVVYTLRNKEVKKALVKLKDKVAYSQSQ
Outline: as §1

UniProt Q8VH16 = target: T6, UniProt Q8VH16
T6 sequence (whole entry): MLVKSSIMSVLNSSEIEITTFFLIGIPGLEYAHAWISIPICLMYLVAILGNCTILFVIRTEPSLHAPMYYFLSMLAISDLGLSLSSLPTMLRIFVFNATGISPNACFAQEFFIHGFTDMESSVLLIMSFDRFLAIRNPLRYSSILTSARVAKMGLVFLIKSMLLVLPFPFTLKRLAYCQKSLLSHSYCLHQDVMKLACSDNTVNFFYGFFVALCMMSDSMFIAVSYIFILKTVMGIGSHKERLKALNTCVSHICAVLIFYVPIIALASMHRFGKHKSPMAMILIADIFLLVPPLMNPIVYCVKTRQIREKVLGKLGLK
Outline: as §1

UniProt Q8VH20 = target: T7, UniProt Q8VH20
T7 sequence (whole entry): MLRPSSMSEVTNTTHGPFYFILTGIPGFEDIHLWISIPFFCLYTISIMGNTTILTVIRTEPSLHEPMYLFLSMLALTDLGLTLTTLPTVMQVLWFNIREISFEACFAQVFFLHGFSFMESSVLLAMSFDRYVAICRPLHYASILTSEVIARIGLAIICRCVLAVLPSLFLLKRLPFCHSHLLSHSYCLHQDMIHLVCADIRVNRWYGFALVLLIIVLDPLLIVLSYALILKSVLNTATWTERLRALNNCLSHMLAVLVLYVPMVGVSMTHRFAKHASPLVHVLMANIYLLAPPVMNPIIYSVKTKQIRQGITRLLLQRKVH
Outline: as §1

UniProt Q8VH21 = target: T8, UniProt Q8VH21
T8 sequence (whole entry): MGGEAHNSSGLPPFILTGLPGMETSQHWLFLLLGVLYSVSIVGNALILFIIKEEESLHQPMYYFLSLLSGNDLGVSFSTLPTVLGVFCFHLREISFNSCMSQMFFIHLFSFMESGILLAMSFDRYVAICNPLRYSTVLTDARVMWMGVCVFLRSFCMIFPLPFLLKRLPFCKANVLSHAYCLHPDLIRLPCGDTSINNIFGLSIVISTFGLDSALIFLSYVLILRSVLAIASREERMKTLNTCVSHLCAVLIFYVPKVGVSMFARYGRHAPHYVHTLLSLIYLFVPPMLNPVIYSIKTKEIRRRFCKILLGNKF
Outline: as §1

UniProt Q8VH18 = target: T9, UniProt Q8VH18
T9 sequence (whole entry): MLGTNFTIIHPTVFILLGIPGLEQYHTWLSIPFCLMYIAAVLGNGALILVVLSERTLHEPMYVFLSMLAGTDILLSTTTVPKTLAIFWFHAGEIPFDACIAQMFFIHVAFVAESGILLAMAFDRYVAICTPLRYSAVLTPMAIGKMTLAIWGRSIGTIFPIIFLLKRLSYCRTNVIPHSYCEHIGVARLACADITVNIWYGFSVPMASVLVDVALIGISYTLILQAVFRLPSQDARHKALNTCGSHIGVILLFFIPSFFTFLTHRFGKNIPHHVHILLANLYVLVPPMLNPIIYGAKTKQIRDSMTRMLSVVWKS
Outline: as §1

Measured: odorant receptor agonist call

CCC(=O)C(=O)CC
not listed: UniProt Q8VH18
inactive: all other assays above

CCCCCCC(C)=O
not listed: UniProt Q8VH18
inactive: all other assays above

O=C1Cc2ccccc2O1
not listed: UniProt Q8VH18
inactive: all other assays above

CCCCCCCCC(=O)O
inactive: UniProt Q8VGY6 | UniProt Q8VH10 | UniProt Q8VH16 | UniProt Q8VH21
active: all other assays above

C=C(C)C1CCC(C)C(=O)C1 (stereo unspecified)
not listed: UniProt Q8VH18
inactive: all other assays above

CC(C)=CCCC(C)CCO (stereo unspecified)
not listed: UniProt Q8VH18
inactive: all other assays above

CCCC(=O)C(C)=O
not listed: UniProt Q8VH18
inactive: all other assays above

CCCCCCCCS
not listed: UniProt Q8VH18
inactive: all other assays above

CCCCCCCCCS
not listed: UniProt Q8VH18
inactive: all other assays above

C=CCOC(=O)CCCCCC
not listed: UniProt Q8VH18
inactive: all other assays above

CCCCCCO
inactive: all assays above

CCCCCCCC(C)=O
not listed: UniProt Q8VH18
inactive: all other assays above

CCOC(=O)C(C)C
not listed: UniProt Q8VH18
inactive: all other assays above

CCCCCCOC(C)=O
not listed: UniProt Q8VH18
inactive: all other assays above

CC(=O)OCC=C(C)C
not listed: UniProt Q8VH18
inactive: all other assays above

CC(=O)Oc1ccccc1
active: UniProt Q8VH10
not listed: UniProt Q8VH18
inactive: all other assays above

CCCCC(=O)O
active: UniProt Q8VH21
not listed: UniProt Q8VH18
inactive: all other assays above

CCCCCC1=C(C)CCC1=O
not listed: UniProt Q8VH18
inactive: all other assays above

O=C1CCOc2ccccc21
not listed: UniProt Q8VH18
inactive: all other assays above

CCC(=O)O
not listed: UniProt Q8VH18
inactive: all other assays above

CCCCCCCCCO
active: UniProt Q8VH18
inactive: all other assays above

CCCCC(=O)CC
not listed: UniProt Q8VH18
inactive: all other assays above

CC(=O)OCc1ccccc1
active: UniProt Q8VH10
not listed: UniProt Q8VH18
inactive: all other assays above

CCCCOC=O
not listed: UniProt Q8VH18
inactive: all other assays above

CCCCCCCO
inactive: all assays above

CC12CCC(CC1=O)C2(C)C (stereo unspecified)
not listed: UniProt Q8VH18
inactive: all other assays above

CCCCCCCCCC(=O)[O-].[H+]
active: UniProt Q8VGX8 | UniProt Q8VGZ2 | UniProt Q8VH20
inactive: all other assays above

CCCCCOC(=O)CCCCC
not listed: UniProt Q8VH18
inactive: all other assays above

CCCCCCCCO
active: UniProt Q8VH18
inactive: all other assays above

CCCCC(C)=O
not listed: UniProt Q8VH18
inactive: all other assays above
